Experimental data of several laboratories.
Values after ≈ are worked out from the molar mass of the structure shown.

For `COC1CN(C(=O)c2sc3ncccc3c2N)C1`, the IC50 was over 100 µM (HepG2; cell growth or viability; 72 h).
`Cc1nnc2nc(-c3ccccn3)cc(NCCc3ccc(Cl)cc3)n12` gave an MIC of 17 to 50 µM (≈ 6.2 to 18.2 µg/mL) (Mycobacterium tuberculosis; microbial growth; H37RV; 5 days).
`CCCCN(CCCC)C(=N)CC(O)c1cc2c(F)cc(F)cc2c2cc(C(F)(F)F)ccc12` (stereo not drawn) has an IC50 of 16.6 µM (HepG2; cell growth or viability, neutral red; 24 h).
`COCC(=O)OCc1cc2[nH]c(=S)n(Cc3cccnc3)c(=O)c2cc1Cl` has an MIC90 of 2.36 µM (≈ 0.958 µg/mL) (Mycobacterium tuberculosis; microbial growth; H37RV).
`CCN(CC)C(=O)c1sc2ncccc2c1N` has an IC50 of over 100 µM (HepG2; cell growth or viability; 72 h).
For `N#Cc1cc2[nH]c(=S)n(Cc3cccnc3)c(=O)c2cc1Cl`, the MIC90 was over 100 µM (Mycobacterium tuberculosis; microbial growth; H37RV).
`O=C(Nc1ccc(Cl)cc1)Nc1cccc(-c2cn(Cc3ccc(Br)cc3)nn2)c1` has a viability of 13.1% (Huh-7; cell growth or viability, CCK-8; 50 µM, 72 h).
The MIC of `Clc1ccc(CCNc2cc(-c3ccccn3)nc3cc(Br)nn23)cc1` is reported as 36 µM (≈ 15.4 µg/mL) (Mycobacterium tuberculosis; microbial growth; H37RV).
`N=C(CC(O)c1cc2c(F)cc(F)cc2c2cc(C(F)(F)F)ccc12)N1CCC(F)(F)CC1` (stereo not drawn) has an IC50 of 15.7 µM (HepG2; cell growth or viability, neutral red; 24 h).
`FC(F)(F)Oc1ccc(CCNc2cc(-c3ccccn3)nc3nncn23)cc1` has an MIC of 4 µM (≈ 1.6 µg/mL) (Mycobacterium tuberculosis; microbial growth; H37RV).
With `COc1ccc(-c2cc(C(F)(F)F)c3c(N)c(C(=O)NC4COC4)sc3n2)cc1` the IC50 was over 100 µM (HepG2; cell growth or viability; 72 h).
`N=C(CC(O)c1cc2c(F)cc(F)cc2c2cc(C(F)(F)F)ccc12)NCc1ccc(F)cc1` (stereo not drawn) gave an IC50 of 7.2 µM (HepG2; cell growth or viability, neutral red; 24 h).
`O=c1c2cc(Cl)c(CO)cc2[nH]c(=S)n1Cc1cncnc1` has an MIC90 of 3.23 µM (≈ 1.08 µg/mL) (Mycobacterium tuberculosis; microbial growth; H37RV).
For `COc1ccc(-c2cc(C(F)(F)F)c3c(N)c(C(=O)Nc4c(C)cccc4C)sc3n2)cc1`, the IC50 was over 100 µM (HepG2; cell growth or viability; 72 h).
`O=c1c2nc(Cl)ccc2[nH]c(=S)n1Cc1cccnc1` has an MIC90 of over 100 µM (Mycobacterium tuberculosis; microbial growth; H37RV).
With `Cc1ccc(CCNc2cc(-c3ccccn3)nc3nncn23)cc1` the MIC was 0.26 µM (≈ 0.0859 µg/mL) (Mycobacterium tuberculosis; microbial growth; H37RV).
For `N#Cc1ccc(Cn2c(=S)[nH]c3ccc(Cl)cc3c2=O)cn1`, the MIC90 was over 100 µM (Mycobacterium tuberculosis; microbial growth; H37RV).
`Nc1c(C(=O)NCc2ccccc2)sc2nc(-c3ccccc3)ccc12` has an IC50 of over 100 µM (HepG2; cell growth or viability; 72 h).
For `COCCC(c1cccnc1)n1c(=S)[nH]c2ccc(Cl)cc2c1=O` (stereo not drawn), the MIC90 was over 100 µM (Mycobacterium tuberculosis; microbial growth; H37RV).
`COCCNC(=O)c1sc2nc(-c3ccc(OC)cc3)cc(C(F)(F)F)c2c1N` has an IC50 of over 100 µM (HepG2; cell growth or viability; 72 h).
For `CC(C)C(=O)OCc1cc2[nH]c(=S)n(Cc3cncc(C#N)c3)c(=O)c2cc1Cl`, the MIC90 was 5.52 µM (≈ 2.37 µg/mL) (Mycobacterium tuberculosis; microbial growth; H37RV).
With `Cc1c(F)cccc1NC(=N)CC(O)c1cc2c(F)cc(F)cc2c2cc(C(F)(F)F)ccc12` (stereo not drawn) the IC50 was 11.3 µM (HepG2; cell growth or viability, neutral red; 24 h).
`N.N.[Cl][Pt][Cl]` has an IC50 of 2.76 µM (Ramos; cell growth or viability, ATP luminescence; 72 h).
With `COc1ccc(-c2cc(C(F)(F)F)c3c(N)c(C(=O)NC45CC6CC(CC(C6)C4)C5)sc3n2)cc1` the IC50 was over 100 µM (HepG2; cell growth or viability; 72 h).
With `Cc1ccc(CCNc2cc(-c3ccccn3)nc3cc(Br)nn23)cc1` the MIC was 25 µM (≈ 10.2 µg/mL) (Mycobacterium tuberculosis; microbial growth; H37RV).
With `O=c1[nH]c2cc(CO)c(Cl)cc2c(=O)n1Cc1cncnc1` the MIC90 was 34.5 µM (≈ 11 µg/mL) (Mycobacterium tuberculosis; microbial growth; H37RV).
`Nc1c(C(=O)N2CCCC2)sc2nc(-c3ccc4c(c3)OCO4)cc(C(F)(F)F)c12` gave an IC50 of over 100 µM (HepG2; cell growth or viability; 72 h).
